Measurements taken from ChEMBL document CHEMBL4689842, “EUbOPEN Chemogenomics Library wave 1” (2021).

Test system: HEK-293T
Assay: Multiplex assay against HEK293T;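 as to Population Tubulin-Different-Phenotype (%): share of the cells with healthy nuclei that show this phenotype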
Format: toxicity, cell-based
Details: human
Procedure, shortened: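 Values for tubulin, mitochondrial-mass and membrane-permeability phenotypes are per cents of cells with healthy nuclei. These cells were identified by CellPathfinder machine-learning gating of live cells that had been stained at seeding with Hoechst33342, BioTracker Green Microtubule Cytoskeleton Dye, MitoTracker Red and Annexin V Alexa Fluor 680 and imaged on a CQ1 microscope at 37°C and 5% CO2 after compound addition. The gating first set Hoechst high-intensity objects apart from normal cells, then split normal cells into healthy, pyknosed or fragmented nuclei, and pyknosed cells into mitotic or apoptotic.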

[1] = 12 h, 1 µM, compound concentration 1 uM, replicate 1
[2] = 12 h, 1 µM, compound concentration 1 uM, replicate 2
[3] = 12 h, 10 µM, compound concentration 10 uM, replicate 1
[4] = 12 h, 10 µM, compound concentration 10 uM, replicate 2
[5] = 24 h, 1 µM, compound concentration 1 uM, replicate 1
[6] = 24 h, 1 µM, compound concentration 1 uM, replicate 2
[7] = 24 h, 10 µM, compound concentration 10 uM, replicate 1
[8] = 24 h, 10 µM, compound concentration 10 uM, replicate 2
[9] = 48 h, 1 µM, compound concentration 1 uM, replicate 1
[10] = 48 h, 1 µM, compound concentration 1 uM, replicate 2
[11] = 48 h, 10 µM, compound concentration 10 uM, replicate 1
[12] = 48 h, 10 µM, compound concentration 10 uM, replicate 2

## CC(C)[C@H](CO)Nc1nc(Nc2cccc(Cl)c2)c2ncn(C(C)C)c2n1 [PURVALANOLA]
[1]
  Population Apoptotic (%): 48%
  Population Fragmented Nuclei (%): 8%
  Population Healthy Nuclei (%): 37%
  Population Hoechst High Intensity Objects (%): 13%
  Population Membrane Permeable-Phenotype (%): 5%
  Population Mitochondria Different-Phenotype (%): 85%
  Population Mitotic Cells (%): 51%
  Population Normal (%): 86%
  Population Pyknosed Nuclei (%): 54%
  Population Tubulin-Different-Phenotype (%): 53%
  Total Cell Count: 256
[2]
  Population Apoptotic (%): 19%
  Population Fragmented Nuclei (%): 6%
  Population Healthy Nuclei (%): 43%
  Population Hoechst High Intensity Objects (%): 3%
  Population Membrane Permeable-Phenotype (%): 7%
  Population Mitochondria Different-Phenotype (%): 33%
  Population Mitotic Cells (%): 80%
  Population Normal (%): 96%
  Population Pyknosed Nuclei (%): 50%
  Population Tubulin-Different-Phenotype (%): 32%
  Total Cell Count: 201
[3]
  Population Apoptotic (%): 73%
  Population Fragmented Nuclei (%): 7%
  Population Healthy Nuclei (%): 27%
  Population Hoechst High Intensity Objects (%): 12%
  Population Membrane Permeable-Phenotype (%): 2%
  Population Mitochondria Different-Phenotype (%): 97%
  Population Mitotic Cells (%): 26%
  Population Normal (%): 87%
  Population Pyknosed Nuclei (%): 64%
  Population Tubulin-Different-Phenotype (%): 98%
  Total Cell Count: 324
[4]
  Population Apoptotic (%): 53%
  Population Fragmented Nuclei (%): 6%
  Population Healthy Nuclei (%): 18%
  Population Hoechst High Intensity Objects (%): 7%
  Population Membrane Permeable-Phenotype (%): 5%
  Population Mitochondria Different-Phenotype (%): 82%
  Population Mitotic Cells (%): 46%
  Population Normal (%): 92%
  Population Pyknosed Nuclei (%): 75%
  Population Tubulin-Different-Phenotype (%): 97%
  Total Cell Count: 198
[5]
  Population Apoptotic (%): 42%
  Population Fragmented Nuclei (%): 14%
  Population Healthy Nuclei (%): 36%
  Population Hoechst High Intensity Objects (%): 11%
  Population Membrane Permeable-Phenotype (%): 4%
  Population Mitochondria Different-Phenotype (%): 75%
  Population Mitotic Cells (%): 57%
  Population Normal (%): 88%
  Population Pyknosed Nuclei (%): 49%
  Population Tubulin-Different-Phenotype (%): 53%
  Total Cell Count: 295
[6]
  Population Apoptotic (%): 14%
  Population Fragmented Nuclei (%): 4%
  Population Healthy Nuclei (%): 63%
  Population Hoechst High Intensity Objects (%): 3%
  Population Membrane Permeable-Phenotype (%): 3%
  Population Mitochondria Different-Phenotype (%): 26%
  Population Mitotic Cells (%): 85%
  Population Normal (%): 96%
  Population Pyknosed Nuclei (%): 31%
  Population Tubulin-Different-Phenotype (%): 36%
  Total Cell Count: 244
[7]
  Population Apoptotic (%): 75%
  Population Fragmented Nuclei (%): 6%
  Population Healthy Nuclei (%): 31%
  Population Hoechst High Intensity Objects (%): 12%
  Population Membrane Permeable-Phenotype (%): 2%
  Population Mitochondria Different-Phenotype (%): 98%
  Population Mitotic Cells (%): 24%
  Population Normal (%): 87%
  Population Pyknosed Nuclei (%): 61%
  Population Tubulin-Different-Phenotype (%): 96%
  Total Cell Count: 375
[8]
  Population Apoptotic (%): 69%
  Population Fragmented Nuclei (%): 4%
  Population Healthy Nuclei (%): 19%
  Population Hoechst High Intensity Objects (%): 9%
  Population Membrane Permeable-Phenotype (%): 5%
  Population Mitochondria Different-Phenotype (%): 94%
  Population Mitotic Cells (%): 30%
  Population Normal (%): 90%
  Population Pyknosed Nuclei (%): 75%
  Population Tubulin-Different-Phenotype (%): 97%
  Total Cell Count: 200
[9]
  Population Apoptotic (%): 49%
  Population Fragmented Nuclei (%): 18%
  Population Healthy Nuclei (%): 42%
  Population Hoechst High Intensity Objects (%): 13%
  Population Membrane Permeable-Phenotype (%): 3%
  Population Mitochondria Different-Phenotype (%): 46%
  Population Mitotic Cells (%): 50%
  Population Normal (%): 86%
  Population Pyknosed Nuclei (%): 40%
  Population Tubulin-Different-Phenotype (%): 38%
  Total Cell Count: 347
[10]
  Population Apoptotic (%): 13%
  Population Fragmented Nuclei (%): 7%
  Population Healthy Nuclei (%): 77%
  Population Hoechst High Intensity Objects (%): 4%
  Population Mitochondria Different-Phenotype (%): 12%
  Population Mitotic Cells (%): 86%
  Population Normal (%): 95%
  Population Pyknosed Nuclei (%): 15%
  Population Tubulin-Different-Phenotype (%): 26%
  Total Cell Count: 414
[11]
  Population Apoptotic (%): 85%
  Population Fragmented Nuclei (%): 8%
  Population Healthy Nuclei (%): 50%
  Population Hoechst High Intensity Objects (%): 12%
  Population Mitochondria Different-Phenotype (%): 99%
  Population Mitotic Cells (%): 14%
  Population Normal (%): 87%
  Population Pyknosed Nuclei (%): 41%
  Population Tubulin-Different-Phenotype (%): 99%
  Total Cell Count: 366
[12]
  Population Apoptotic (%): 89%
  Population Fragmented Nuclei (%): 6%
  Population Healthy Nuclei (%): 38%
  Population Hoechst High Intensity Objects (%): 5%
  Population Membrane Permeable-Phenotype (%): 2%
  Population Mitochondria Different-Phenotype (%): 94%
  Population Mitotic Cells (%): 10%
  Population Normal (%): 94%
  Population Pyknosed Nuclei (%): 55%
  Population Tubulin-Different-Phenotype (%): 94%
  Total Cell Count: 190
